Broadly, the EC50 is the concentration giving half of the maximal effect. A low value points to a more potent agent. Broadly, the IC50 is the midpoint of a concentration-inhibition curve.

Experiment [1] can be described thus: Cytotoxicity against human CLL cells after 48 hrs by MTT method. The format is functional, cell-based. In outline:
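Freshly isolated CLL cells plated at 2.5 × 10^5 per well and exposed to compounds for 48 h. MTT added at 1/10 volume of a 5 mg/mL stock, followed by overnight incubation at 37 °C before read-out of viability.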

A short description of experiment [2]: Inhibition of Wnt/beta-catenin signaling in human SW480 cells by fluorimetry.

Structures are written as SMILES.

In experiment [1], `C=C(CC)C(=O)c1ccc(OCC(=O)Nc2ccc3nc[nH]c3c2)c(Cl)c1Cl` gave an EC50 of 3.2 µM. Besides, half-maximal inhibition in experiment [2] (IC50) required 3.62 µM.

On to `C=C(CC)C(=O)c1ccc(OCC(=O)NCCCN2CCCC2=O)c(Cl)c1Cl`, for which, in experiment [1], a half-maximal response (EC50) required 13.8 µM. This molecule also displayed an IC50 in experiment [2] above 50 µM.

As to `C=C(CC)C(=O)c1ccc(OCC(=O)Nc2ccc(C(=O)OC)cc2)c(Cl)c1Cl`, the EC50 in experiment [1] amounted to 4.1 µM. This molecule gave a half-maximal inhibitory concentration (IC50) in experiment [2] of 11.4 µM.

In experiment [1], `C=C(CC)C(=O)c1ccc(OCC(=O)Nc2nc3ccccc3s2)c(Cl)c1Cl` gave an EC50 of 1.5 µM. This molecule also gave a half-inhibitory concentration (IC50) in experiment [2] of 4.86 µM.

The molecule `C=C(CC)C(=O)c1ccc(OCC(=O)Nc2ccc(S(=O)(=O)O)cc2)c(Cl)c1Cl` had an EC50 in experiment [1] above 25 µM. The IC50 in experiment [2] is above 50 µM.

For `C=C(CC)C(=O)c1ccc(OCC(=O)NC(CS)C(=O)OCC)c(Cl)c1Cl` (centres undefined), in experiment [1], a half-maximal effect (EC50) was put at 4.8 µM. The 50% inhibitory concentration (IC50) in experiment [2] was above 50 µM.

Turning to `C=C(CC)C(=O)c1ccc(OCC(=O)Nc2ccc(C#N)cc2)c(Cl)c1Cl`, the EC50 in experiment [1] came to 7.8 µM. The same molecule showed an IC50 in experiment [2] of 6.84 µM.

Turning to `C=C(CC)C(=O)c1ccc(OCC(=O)Nc2ccc3c(C)cc(=O)oc3c2)c(Cl)c1Cl`, the EC50 in experiment [1] was found to be 2.8 µM. In addition, the half-inhibitory concentration (IC50) in experiment [2] worked out at 2.63 µM.

For the molecule `C=C(CC)C(=O)c1ccc(OCC(=O)Nc2ccc3c(c2)C(=O)c2ccccc2C3=O)c(Cl)c1Cl`, the EC50 in experiment [1] came to 2.1 µM. For the same molecule, in experiment [2], half-maximal inhibition (IC50) was put at 2.97 µM.

Consider `C=C(CC)C(=O)c1ccc(OCC(=O)Nc2ccc3c(c2)C(=O)NC3=O)c(Cl)c1Cl`, for which, in experiment [1], the EC50 was found to be 2.5 µM. Moreover, the midpoint of inhibition in experiment [2], the IC50, lay at 4.88 µM.

Regarding `C=C(CC)C(=O)c1ccc(OCC(=O)Nc2ccc(Cl)c(C(=O)O)c2)c(Cl)c1Cl`, the EC50 in experiment [1] came to 15.9 µM. The IC50 in experiment [2] is above 50 µM.

On to `C=C(CC)C(=O)c1ccc(OCC(=O)Nc2ccc(C(=O)O)cc2)c(Cl)c1Cl`, for which the EC50 in experiment [1] was 5 µM. In addition, in experiment [2], half-maximal inhibition (IC50) was put at 5.81 µM.

As for `C=C(CC)C(=O)c1ccc(OCC(=O)Nc2ccc(C(C)=O)cc2)c(Cl)c1Cl`, a half-maximal effect in experiment [1] (EC50) was put at 3.9 µM. The molecule further gave an IC50 in experiment [2] of 5.06 µM.

Take `C=C(CC)C(=O)c1ccc(OCC(=O)O)c(Cl)c1Cl` [ETHACRYNIC ACID]: the response in experiment [1] was half-maximal at 9.9 µM (EC50). Besides, in experiment [2], 32.7 µM corresponded to half-maximal inhibition (IC50).

On to `C=C(CC)C(=O)c1ccc(OCC(=O)NO)c(Cl)c1Cl`, for which the EC50 in experiment [1] is 4.5 µM. Besides, half-maximal inhibition in experiment [2] (IC50) required 9.89 µM.

In the case of `C=C(CC)C(=O)c1ccc(OCC(=O)NCCc2c[nH]c3ccccc23)c(Cl)c1Cl`, the response in experiment [1] was half-maximal at 5.9 µM (EC50). In experiment [2], this molecule returned an IC50 of 10.7 µM.

As for `C=C(CC)C(=O)c1ccc(OCC(=O)Nc2ccc(C(N)=O)cc2)c(Cl)c1Cl`, the EC50 in experiment [1] worked out at 3.7 µM. For the same molecule, in experiment [2], the IC50 came to 4.76 µM.

With `C=C(CC)C(=O)c1ccc(OCC(=O)Nc2ccc3cc(C(=O)O)ccc3c2)c(Cl)c1Cl`, the EC50 in experiment [1] stood at 3.7 µM. For the same molecule, in experiment [2], the IC50 came to 2.93 µM.

In the case of `C=C(CC)C(=O)c1ccc(OCC(=O)Nc2cc(OC)c(OC)cc2C(=O)O)c(Cl)c1Cl`, the EC50 in experiment [1] turned out to be 21.9 µM. This molecule yielded an IC50 in experiment [2] above 50 µM.

As for `C=C(CC)C(=O)c1ccc(OCC(=O)Nc2ccc(O)cc2)c(Cl)c1Cl`, the EC50 in experiment [1] was determined as 6.4 µM. In experiment [2], this molecule came in with a half-maximal inhibitory concentration (IC50) above 50 µM.

Take `C=C(CC)C(=O)c1ccc(OCC(=O)Nc2ccc([C@]3(CC)CCC(=O)NC3=O)cc2)c(Cl)c1Cl`: the 50% effective concentration (EC50) in experiment [1] amounted to 2.8 µM. In experiment [2], the IC50 is 4.42 µM.

On to `C=C(CC)C(=O)c1ccc(OCC(=O)NCCN2CCOCC2)c(Cl)c1Cl`, for which the EC50 in experiment [1] was 6.4 µM. The same molecule came in with an IC50 in experiment [2] above 50 µM.

Turning to `C=C(CC)C(=O)c1ccc(OCC(=O)Nc2ccc(O)c([N+](=O)[O-])c2)c(Cl)c1Cl`, the concentration giving a half-maximal response (EC50) in experiment [1] was determined as 7.4 µM. This molecule registered an IC50 in experiment [2] of 4.23 µM.

`C=C(CC)C(=O)c1ccc(OCC(=O)Nc2ccc(/C=C/C(=O)OCC)cc2)c(Cl)c1Cl`: the EC50 in experiment [1] was 1.7 µM. In addition, the 50% inhibitory concentration (IC50) in experiment [2] was determined as 3.79 µM.

For the molecule `C=C(CC)C(=O)c1ccc(OCC(=O)Nc2ccc3c(c2)C(O)N=NC3O)c(Cl)c1Cl` (centres undefined), in experiment [1], the EC50 was determined as 8.5 µM. Also, the concentration for half-maximal inhibition (IC50) in experiment [2] came out at 6.58 µM.

Consider `C=C(CC)C(=O)c1ccc(OCC(=O)Nc2ccc(CC(=O)O)cc2)c(Cl)c1Cl`, for which, in experiment [1], the EC50 was found to be 3.2 µM. The IC50 in experiment [2] is above 50 µM.

Turning to `C=C(CC)C(=O)c1ccc(OCC(=O)Nc2cccc(C(=O)O)c2)c(Cl)c1Cl`, it took 20.6 µM to reach a half-maximal effect in experiment [1] (EC50). This molecule came in with a half-inhibitory concentration (IC50) in experiment [2] of 5.85 µM.

Consider `C=C(CC)C(=O)c1ccc(OCC(=O)NC2CCN(CC(=O)OC)CC2)c(Cl)c1Cl`, for which, in experiment [1], the EC50 came to 10.6 µM. The same molecule yielded an IC50 in experiment [2] above 50 µM.

The molecule `CCC(C)C(=O)c1ccc(OCC(=O)O)c(Cl)c1Cl` (centres undefined) came in with an EC50 in experiment [1] above 25 µM. In addition, in experiment [2], the IC50 is above 50 µM.

Regarding `C=C(CC)C(=O)c1ccc(OCC(=O)NCC(=O)O)c(Cl)c1Cl`, the EC50 in experiment [1] is above 25 µM. In experiment [2], this molecule displayed an IC50 above 50 µM.

Take `C=C(CC)C(=O)c1ccc(OCC(=O)Nc2ccc(C(=O)O)cn2)c(Cl)c1Cl`: the 50% effective concentration (EC50) in experiment [1] stood at 14.9 µM. The molecule also showed an IC50 in experiment [2] above 50 µM.

Take `C=C(CC)C(=O)c1ccc(OCC(=O)NCO[N+](=O)[O-])c(Cl)c1Cl`: in experiment [1], the EC50 stood at 4.1 µM. In experiment [2], this molecule showed an IC50 above 50 µM.

`C=C(CC)C(=O)c1ccc(OCC(=O)Nc2ccc(/C=C/C(=O)O)cc2)c(Cl)c1Cl` displayed an EC50 in experiment [1] of 3 µM. This molecule came in with an IC50 in experiment [2] of 2.51 µM.

`C=C(CC)C(=O)c1ccc(OCC(=O)Nc2ccc(O)c(Cl)c2)c(Cl)c1Cl` displayed an EC50 in experiment [1] of 5.5 µM. Besides, it took 3.8 µM to reach half-maximal inhibition in experiment [2] (IC50).

`C=C(CC)C(=O)c1ccc(OCC(=O)Nc2cc(Cl)ccc2C(=O)O)c(Cl)c1Cl` yielded an EC50 in experiment [1] of 13.8 µM. For the same molecule, the concentration for half-maximal inhibition (IC50) in experiment [2] worked out at 9.62 µM.

Take `C=C(CC)C(=O)c1ccc(OCC(=O)Nc2ccc(/C=C/C(=O)NO)cc2)c(Cl)c1Cl`: in experiment [1], the midpoint of the response, the EC50, lay at 2.6 µM. This molecule yielded an IC50 in experiment [2] of 1.81 µM.

In experiment [1], `C=C(CC)C(=O)c1ccc(OCC(=O)Nc2ccc(C(=O)O)c(O)c2)c(Cl)c1Cl` came in with an EC50 above 25 µM. Besides, in experiment [2], the IC50 was above 50 µM.

`C=C(CC)C(=O)c1ccc(OCC(=O)Nc2ccc(C(=O)NC(CCC(=O)OCC)C(=O)OCC)cc2)c(Cl)c1Cl` (centres undefined): the response in experiment [1] was half-maximal at 2.1 µM (EC50). In experiment [2], this molecule showed an IC50 of 2.61 µM.

Turning to `C=C(CC)C(=O)c1ccc(OCC(=O)Nc2ccc(Cc3ccc(N4C(=O)C5C6C=CC(C6)C5C4=O)cc3)cc2)c(Cl)c1Cl` (centres undefined), the EC50 in experiment [1] turned out to be 1.8 µM. The IC50 in experiment [2] worked out at 2.93 µM.

`C=C(CC)C(=O)c1ccc(OCC(=O)NCC2CCC(C(=O)O)CC2)c(Cl)c1Cl` (centres undefined) showed an EC50 in experiment [1] of 8 µM. Moreover, the IC50 in experiment [2] was above 50 µM.

In the case of `C=C(CC)C(=O)c1ccc(OCC(=O)Nc2nc(/C(=N\OC)C(=O)O)cs2)c(Cl)c1Cl`, the EC50 in experiment [1] was above 25 µM. Besides, in experiment [2], the IC50 is above 50 µM.

`C=C(CC)C(=O)c1ccc(OCC(=O)NCCO)c(Cl)c1Cl`: the concentration giving a half-maximal response (EC50) in experiment [1] is above 25 µM. Besides, the IC50 in experiment [2] is above 50 µM.
